In experiment [1] the target is T1, Toll-like receptor 7 (Homo sapiens) (UniProt Q9NYK1).
T1 sequence (whole entry): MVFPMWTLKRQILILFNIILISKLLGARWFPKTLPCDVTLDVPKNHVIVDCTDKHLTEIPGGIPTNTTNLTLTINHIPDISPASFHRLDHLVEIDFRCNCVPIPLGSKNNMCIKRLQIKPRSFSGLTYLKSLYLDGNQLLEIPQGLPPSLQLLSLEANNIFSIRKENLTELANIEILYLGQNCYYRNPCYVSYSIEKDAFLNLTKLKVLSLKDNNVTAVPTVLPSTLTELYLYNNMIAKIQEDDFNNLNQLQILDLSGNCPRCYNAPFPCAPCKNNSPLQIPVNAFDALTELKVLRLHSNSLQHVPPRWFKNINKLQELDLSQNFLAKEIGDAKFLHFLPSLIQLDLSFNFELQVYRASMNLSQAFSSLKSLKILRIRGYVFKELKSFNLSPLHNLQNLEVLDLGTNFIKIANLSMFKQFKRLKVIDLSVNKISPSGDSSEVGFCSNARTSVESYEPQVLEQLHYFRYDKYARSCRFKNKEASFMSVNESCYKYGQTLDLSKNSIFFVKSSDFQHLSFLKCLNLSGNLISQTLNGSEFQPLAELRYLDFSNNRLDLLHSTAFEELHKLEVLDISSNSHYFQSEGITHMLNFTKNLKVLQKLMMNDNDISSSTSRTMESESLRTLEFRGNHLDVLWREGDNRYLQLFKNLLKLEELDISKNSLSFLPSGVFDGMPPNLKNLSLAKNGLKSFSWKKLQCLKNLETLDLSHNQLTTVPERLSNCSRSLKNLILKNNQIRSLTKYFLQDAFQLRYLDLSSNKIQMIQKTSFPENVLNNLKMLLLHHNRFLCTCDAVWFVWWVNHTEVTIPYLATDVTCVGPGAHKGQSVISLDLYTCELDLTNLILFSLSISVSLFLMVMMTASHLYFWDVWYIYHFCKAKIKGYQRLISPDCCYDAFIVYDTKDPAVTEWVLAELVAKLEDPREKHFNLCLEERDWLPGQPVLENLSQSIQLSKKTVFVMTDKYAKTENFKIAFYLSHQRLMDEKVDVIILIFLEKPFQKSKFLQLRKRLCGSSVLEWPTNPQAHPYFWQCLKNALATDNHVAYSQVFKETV
Kind of experiment: Activation of human TLR7 expressed in HEK293XL assessed as fold induction of NF-kappaB activity at 50 ug/ml after 18 hrs by reporter gene assay relative to control. Summed up: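 HEK293 cells stably expressing human TLR7 or TLR8, transiently transfected with SEAP reporter plasmid; medium replaced, SIMRA compounds added, 18 h incubation. Supernatant SEAP measured by QuantiBlue; expressed as fold increase in NF-κB activity over PBS control. Tabulated data at 50 μg/mL, representative of three independent experiments.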
(In a reporter assay the amount or activity of a reporter protein is the signal.)

The species entered for the next experiment is Homo sapiens. Kind of experiment: Ratio of human TLR7 activity to human TLR8 activity. The essentials: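 TLR7/TLR8 ratio computed from fold NF-κB (SEAP reporter) activation in HEK293 cells stably expressing human TLR7 versus TLR8, compounds at 50 μg/mL, 18 h exposure; representative of three independent experiments.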

Structures are written as SMILES.

As for `Nc1ccn([C@@H]2O[C@H](COP(=O)(S)O[C@H]3[C@@H](O)[C@H](n4ccc5c(=O)[nH]c(N)nc54)O[C@@H]3CO[C@H]3[C@@H](O)[C@H](n4cnc5c(N)ncnc54)O[C@@H]3COP(=O)(S)O[C@H]3[C@@H](O)[C@H](n4ccc5c(=O)[nH]c(N)nc54)O[C@@H]3COP(=O)(S)O[C@H]3[C@@H](O)[C@H](n4ccc(=O)[nH]c4=O)O[C@@H]3COP(=O)(S)O[C@H]3[C@@H](O)[C@H](n4ccc(N)nc4=O)O[C@@H]3COP(=O)(S)O[C@H]3[C@@H](O)[C@H](n4ccc5c(=O)[nH]c(N)nc54)O[C@@H]3COP(=O)(S)O[C@H]3[C@@H](O)[C@H](n4ccc(=O)[nH]c4=O)O[C@@H]3COP(=O)(S)O[C@H]3[C@@H](O)[C@H](n4ccc(=O)[nH]c4=O)O[C@@H]3CO)[C@@H](OP(=O)(S)OC[C@H]3O[C@@H](n4ccc(=O)[nH]c4=O)[C@H](O)[C@@H]3OP(=O)(S)OC[C@H]3O[C@@H](n4ccc(=O)[nH]c4=O)[C@H](O)[C@@H]3OP(=O)(S)OCC(O)COP(=O)(S)O[C@H]3[C@@H](O)[C@H](n4ccc(=O)[nH]c4=O)O[C@@H]3COP(=O)(S)O[C@H]3[C@@H](O)[C@H](n4ccc(=O)[nH]c4=O)O[C@@H]3COP(=O)(S)O[C@H]3[C@@H](O)[C@H](n4ccc(N)nc4=O)O[C@@H]3COP(=O)(S)O[C@H]3[C@@H](O)[C@H](n4ccc5c(=O)[nH]c(N)nc54)O[C@@H]3CO[C@H]3[C@@H](O)[C@H](n4cnc5c(N)ncnc54)O[C@@H]3COP(=O)(S)O[C@H]3[C@@H](O)[C@H](n4ccc5c(=O)[nH]c(N)nc54)O[C@@H]3COP(=O)(S)O[C@H]3[C@@H](O)[C@H](n4ccc(=O)[nH]c4=O)O[C@@H]3COP(=O)(S)O[C@H]3[C@@H](O)[C@H](n4ccc(N)nc4=O)O[C@@H]3COP(=O)(S)O[C@H]3[C@@H](O)[C@H](n4ccc5c(=O)[nH]c(N)nc54)O[C@@H]3COP(=O)(S)O[C@H]3[C@@H](O)[C@H](n4ccc(=O)[nH]c4=O)O[C@@H]3COP(=O)(S)O[C@H]3[C@@H](O)[C@H](n4ccc(=O)[nH]c4=O)O[C@@H]3CO)[C@H]2O)c(=O)n1` (stereo partly drawn), the fold change (FC) in experiment [1] was determined as 26.7. Further, in the experiment listed under Homo sapiens, the Ratio was 66.8.

For `Nc1ccn([C@@H]2O[C@H](COP(=O)(S)O[C@H]3[C@@H](O)[C@H](n4cnc5c(N)ncnc54)O[C@@H]3COP(=O)(S)O[C@H]3[C@@H](O)[C@H](n4cnc5c(N)ncnc54)O[C@@H]3CO)[C@@H](OP(=O)(S)OC[C@H]3O[C@@H](n4ccc(=O)[nH]c4=O)[C@H](O)[C@@H]3OP(=O)(S)OC[C@H]3O[C@@H](n4ccc5c(=O)[nH]c(N)nc54)[C@H](O)[C@@H]3OP(=O)(S)OC[C@H]3O[C@@H](n4ccc(N)nc4=O)[C@H](O)[C@@H]3OP(=O)(S)OC[C@H]3O[C@@H](n4ccc5c(=O)[nH]c(N)nc54)[C@H](O)[C@@H]3OP(=O)(S)OC[C@H]3O[C@@H](n4cnc5c(N)ncnc54)[C@H](O)[C@@H]3OP(=O)(S)OC[C@H]3O[C@@H](n4ccc(N)nc4=O)[C@H](O)[C@@H]3OP(=O)(S)OC[C@H]3O[C@@H](n4ccc(=O)[nH]c4=O)[C@H](O)[C@@H]3OP(=O)(S)OC[C@H]3O[C@@H](n4ccc(=O)[nH]c4=O)[C@H](O)[C@@H]3OP(=O)(S)OCC(O)COP(=O)(S)O[C@H]3[C@@H](O)[C@H](n4ccc(=O)[nH]c4=O)O[C@@H]3COP(=O)(S)O[C@H]3[C@@H](O)[C@H](n4ccc(=O)[nH]c4=O)O[C@@H]3COP(=O)(S)O[C@H]3[C@@H](O)[C@H](n4ccc(N)nc4=O)O[C@@H]3COP(=O)(S)O[C@H]3[C@@H](O)[C@H](n4cnc5c(N)ncnc54)O[C@@H]3COP(=O)(S)O[C@H]3[C@@H](O)[C@H](n4ccc5c(=O)[nH]c(N)nc54)O[C@@H]3COP(=O)(S)O[C@H]3[C@@H](O)[C@H](n4ccc(N)nc4=O)O[C@@H]3COP(=O)(S)O[C@H]3[C@@H](O)[C@H](n4ccc5c(=O)[nH]c(N)nc54)O[C@@H]3COP(=O)(S)O[C@H]3[C@@H](O)[C@H](n4ccc(=O)[nH]c4=O)O[C@@H]3COP(=O)(S)O[C@H]3[C@@H](O)[C@H](n4ccc(N)nc4=O)O[C@@H]3COP(=O)(S)O[C@H]3[C@@H](O)[C@H](n4cnc5c(N)ncnc54)O[C@@H]3COP(=O)(S)O[C@H]3[C@@H](O)[C@H](n4cnc5c(N)ncnc54)O[C@@H]3CO)[C@H]2O)c(=O)n1` (stereo partly drawn), in experiment [1], the fold change (FC) stood at 6.5. Moreover, the Ratio in the experiment filed under Homo sapiens came out at 21.7.

Consider `Nc1ccn([C@@H]2O[C@H](CO)[C@@H](OP(=O)(S)OC[C@H]3O[C@@H](n4ccc(=O)[nH]c4=O)[C@H](O)[C@@H]3OP(=O)(S)OC[C@H]3O[C@@H](n4ccc(=O)[nH]c4=O)[C@H](O)[C@@H]3OP(=O)(S)OC[C@H]3O[C@@H](n4ccc5c(=O)[nH]c(N)nc54)[C@H](O)[C@@H]3OP(=O)(S)OC[C@H]3O[C@@H](n4ccc(=O)[nH]c4=O)[C@H](O)[C@@H]3OP(=O)(S)OC[C@H]3O[C@@H](n4ccc5c(=O)[nH]c(N)nc54)[C@H](O)[C@@H]3OP(=O)(S)OC[C@H]3O[C@@H](n4cnc5c(N)ncnc54)[C@H](O)[C@@H]3OP(=O)(S)OC[C@H]3O[C@@H](n4ccc5c(=O)[nH]c(N)nc54)[C@H](O)[C@@H]3OP(=O)(S)OC[C@H]3O[C@@H](n4ccc(N)nc4=O)[C@H](O)[C@@H]3OP(=O)(S)OC[C@H]3O[C@@H](n4ccc(=O)[nH]c4=O)[C@H](O)[C@@H]3OP(=O)(S)OC[C@H]3O[C@@H](n4ccc(=O)[nH]c4=O)[C@H](O)[C@@H]3OP(=O)(S)OCC(O)COP(=O)(S)O[C@H]3[C@@H](O)[C@H](n4ccc(=O)[nH]c4=O)O[C@@H]3COP(=O)(S)O[C@H]3[C@@H](O)[C@H](n4ccc(=O)[nH]c4=O)O[C@@H]3COP(=O)(S)O[C@H]3[C@@H](O)[C@H](n4ccc(N)nc4=O)O[C@@H]3COP(=O)(S)O[C@H]3[C@@H](O)[C@H](n4ccc5c(=O)[nH]c(N)nc54)O[C@@H]3COP(=O)(S)O[C@H]3[C@@H](O)[C@H](n4cnc5c(N)ncnc54)O[C@@H]3COP(=O)(S)O[C@H]3[C@@H](O)[C@H](n4ccc5c(=O)[nH]c(N)nc54)O[C@@H]3COP(=O)(S)O[C@H]3[C@@H](O)[C@H](n4ccc(=O)[nH]c4=O)O[C@@H]3COP(=O)(S)O[C@H]3[C@@H](O)[C@H](n4ccc5c(=O)[nH]c(N)nc54)O[C@@H]3COP(=O)(S)O[C@H]3[C@@H](O)[C@H](n4ccc(=O)[nH]c4=O)O[C@@H]3COP(=O)(S)O[C@H]3[C@@H](O)[C@H](n4ccc(=O)[nH]c4=O)O[C@@H]3COP(=O)(S)O[C@H]3[C@@H](O)[C@H](n4ccc(N)nc4=O)O[C@@H]3CO)[C@H]2O)c(=O)n1` (stereo partly drawn), for which the fold change (FC) in experiment [1] worked out at 28.9. Besides, the Ratio in the experiment filed under Homo sapiens was 19.3.

`Nc1ccn([C@@H]2O[C@H](COP(=O)(S)O[C@H]3[C@@H](O)[C@H](n4cnc5c(N)ncnc54)O[C@@H]3COP(=O)(S)O[C@H]3[C@@H](O)[C@H](n4cnc5c(N)ncnc54)O[C@@H]3CO)[C@@H](OP(=O)(S)OC[C@H]3O[C@@H](n4ccc(=O)[nH]c4=O)[C@H](O)[C@@H]3OP(=O)(S)OC[C@H]3O[C@@H](n4ccc(=O)[nH]c4=O)[C@H](O)[C@@H]3OP(=O)(S)OC[C@H]3O[C@@H](n4ccc5c(=O)[nH]c(N)nc54)[C@H](O)[C@@H]3OP(=O)(S)OC[C@H]3O[C@@H](n4cnc5c(N)ncnc54)[C@H](O)[C@@H]3OP(=O)(S)OC[C@H]3O[C@@H](n4ccc5c(=O)[nH]c(N)nc54)[C@H](O)[C@@H]3OP(=O)(S)OC[C@H]3O[C@@H](n4ccc(N)nc4=O)[C@H](O)[C@@H]3OP(=O)(S)OC[C@H]3O[C@@H](n4ccc(=O)[nH]c4=O)[C@H](O)[C@@H]3OP(=O)(S)OC[C@H]3O[C@@H](n4ccc(=O)[nH]c4=O)[C@H](O)[C@@H]3OP(=O)(S)OCC(O)COP(=O)(S)O[C@H]3[C@@H](O)[C@H](n4ccc(=O)[nH]c4=O)O[C@@H]3COP(=O)(S)O[C@H]3[C@@H](O)[C@H](n4ccc(=O)[nH]c4=O)O[C@@H]3COP(=O)(S)O[C@H]3[C@@H](O)[C@H](n4ccc(N)nc4=O)O[C@@H]3COP(=O)(S)O[C@H]3[C@@H](O)[C@H](n4ccc5c(=O)[nH]c(N)nc54)O[C@@H]3COP(=O)(S)O[C@H]3[C@@H](O)[C@H](n4cnc5c(N)ncnc54)O[C@@H]3COP(=O)(S)O[C@H]3[C@@H](O)[C@H](n4ccc5c(=O)[nH]c(N)nc54)O[C@@H]3COP(=O)(S)O[C@H]3[C@@H](O)[C@H](n4ccc(=O)[nH]c4=O)O[C@@H]3COP(=O)(S)O[C@H]3[C@@H](O)[C@H](n4ccc(=O)[nH]c4=O)O[C@@H]3COP(=O)(S)O[C@H]3[C@@H](O)[C@H](n4ccc(N)nc4=O)O[C@@H]3COP(=O)(S)O[C@H]3[C@@H](O)[C@H](n4cnc5c(N)ncnc54)O[C@@H]3COP(=O)(S)O[C@H]3[C@@H](O)[C@H](n4cnc5c(N)ncnc54)O[C@@H]3CO)[C@H]2O)c(=O)n1` (stereo partly drawn): the fold change (FC) in experiment [1] was 20.1. Moreover, in the experiment filed under Homo sapiens, the Ratio turned out to be 20.1.

The values above are taken from ChEMBL document CHEMBL1154352, “Toll-like receptor 7 selective synthetic oligoribonucleotide agonists: synthesis and structure-activity relationship studies” (J Med Chem, 2009).
